TAAR1 agonist – agonists of human TAAR1 | activation, % at 3 µM | actives 0.99% (n = 360,000) | Q96RJ0 | AID 624467 | CHO RD-HGA16 TAAR1, Fluo-8 calcium fluorescence; vehicle wells 0%, saturating PEA agonist 100%;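 active = activation above the mean activation of all test compounds in the run plus 3 SD, cut at about 38% in these data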
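Signal – calcium-sensitive Fluo-8 signal, excitation 470-495, emission 515-575 nm · System – RD-HGA16 (CHO) cells co-expressing Gα16 and hTAAR1 · Incubation – 17-24 h seeding, 75 min 37 °C dye, 30 min RT · Compound dosing – 3 µM single concentration · Repeats – no replicates (n 1)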
OX1R antag-1 – blocks the human orexin 1 receptor; OX1R-expressing cells, FRET antagonist read-out; O43613; actives 1.8% (n = 330,000); AID 485270; inhibition, % at 6.6 µM; in the data active = inhibition mostly above about 38%, no sharp cut-off; inactive = mostly below about 40%;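 note: 0% = agonist challenge alone and 100% = reference antagonist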
GPR7 antag – blocks human GPR7 receptor signaling; P48145; GPR7-expressing cells, fluorescence antagonist assay; inhibition, % at 4.4 µM; actives 1.1% (n = 290,000); in the data active = inhibition above about 16%, passing the limit was not always enough;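 note: cells stimulated with the agonist NPW; 0% = agonist with vehicle and 100% = vehicle without agonist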
Target sequence (P48145 whole entry, looked up): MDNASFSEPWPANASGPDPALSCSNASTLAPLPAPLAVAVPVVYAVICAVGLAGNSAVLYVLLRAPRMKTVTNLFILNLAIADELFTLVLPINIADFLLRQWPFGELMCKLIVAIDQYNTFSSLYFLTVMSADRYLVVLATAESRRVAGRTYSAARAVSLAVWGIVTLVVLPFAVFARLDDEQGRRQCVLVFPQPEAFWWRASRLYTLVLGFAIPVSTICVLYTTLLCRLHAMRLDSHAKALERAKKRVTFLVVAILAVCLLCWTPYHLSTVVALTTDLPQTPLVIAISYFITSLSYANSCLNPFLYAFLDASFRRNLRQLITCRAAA
CHO parental Ca – signal in parental CHO cells, OX1R antagonist counter-screen; inhibition, % at 5.6 µM; actives 0.63% (n = 330,000); AID 463079; parental CHO-K1, ATP-induced calcium, Fluo-8 fluorescence;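 active = inhibition above that plate's mean sample inhibition plus 3 SD, cut at about 26% in these data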;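 note: 0% = ATP-challenged DMSO wells and 100% = DMSO wells without ATP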
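Material: parental CHO cells / Compound: single nominal dose of 5.6 µM per compound / Signal: Fluo-8 fluorescence / Replicates: singlicate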
TAAR1 antagonist – antagonists of human TAAR1. CHO RD-HGA16 TAAR1, Fluo-8 calcium fluorescence, antagonist. inhibition, % at 3 µM. AID 624466. Q96RJ0. actives 1.5% (n = 360,000);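 active = inhibition above a per-plate cutoff, the mean inhibition of test compounds on that plate plus 3 SD, cut at about 49% in these data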;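 note: 0% = DMSO plus EC80 beta-PEA response and 100% = DMSO alone without agonist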
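Assay system: CHO-derived RD-HGA16 cells stably expressing human TAAR1 plus Gα16. Timing: 140 s kinetic read after compound, 140 s after agonist. Technique: kinetic Fluo-8 calcium fluorescence measurement. Measure: % inhibition of agonist calcium response.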
OX1R antag-2 – antagonists of human orexin 1 receptor; AID 434989; CHO/OX1R cells, Fluo-8 calcium fluorescence, orexin A; actives 0.43% (n = 330,000); inhibition, % at 5 µM; O43613;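 active = inhibition above its plate's threshold, mean inhibition of all tested compounds on the plate plus 3 SD, cut at about 37% in these data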;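 note: 0% = orexin A challenge wells and 100% = SB-334867-A antagonist wells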
* = called active by the depositor; / = no result shown. Sampled rows, rich in hits. Any-hit rate of the full collection: about 4.5%.

SMILES	TAAR1 agonist	OX1R antag-1	GPR7 antag	CHO parental Ca	TAAR1 antagonist	OX1R antag-2
CCn1cc(/C=N/N=C2\CCC3C4CCc5cc(O)ccc5C4CC[C@]23C)c(C)n1 (stereo partly drawn)	11.1	52.6	-2.0	38.1*	33.5	29.7
CCn1c(SCC(=O)Nc2nc3ccccc3s2)nnc1-c1ccc(OC)cc1	16.8	33.7	-7.1	38.8*	-8.8	-1.7
Cc1nn(-c2ccccc2)c2sc(C(=O)NNC(=O)COc3cccc4ccccc34)cc12	4.3	10.8	19.6	-15.2	15.1	-28.9
CCn1c2ccccc2c(=O)c2ccccc21	2.3	66.5*	-6.0	13.8	-7.3	-9.7
COC(=O)C1=C(C)N(Cc2ccccc2C(F)(F)F)C(=NCc2ccccc2C(F)(F)F)NC1c1cccc(C(F)(F)F)c1 (stereo not drawn)	0.8	/	/	/	-10.7	/
O=C(c1cc(COc2ccc3ncccc3c2)on1)N1CCC(O)CC1	6.2	14.9	-12.7	19.3	10.7	-2.3
COC(=O)CC1C(=O)NCCN1C(=O)c1cc(OC)c(OC)cc1OC (stereo not drawn)	1.7	-6.3	2.9	29.8*	-7.3	-14.6
CC1Cc2ccccc2N1C(=O)CN(C)S(=O)(=O)c1cccc2cccnc12 (stereo not drawn)	6.4	56.4*	-8.0	2.4	17.1	-2.6
CCOc1ccccc1NC(=O)C1CCCCN1S(=O)(=O)c1ccc(F)cc1 (stereo not drawn)	3.1	52.9*	-12.2	-31.7	-7.9	31.9
c1cc2c(cc1C1CCCCC1)c1c3n2CCCNC3CCC1 (stereo not drawn)	42.6*	3.3	17.8	13.8	35.2	21.6
COc1ccc2cc3cc(C(=O)NCCN4CCN(Cc5ccccc5)CC4)oc3nc2c1	2.5	61.4	-1.1	-32.6	13.3	-38.5
Cc1cccc(-n2cnc3c(c2=O)c2nc4ccccc4nc2n3Cc2ccco2)c1	6.7	68.9*	/	-22.7	3.0	-7.2
CN(C)CCCNS(=O)(=O)c1ccc(-n2nnc3ccccc32)c([N+](=O)[O-])c1	-3.5	67.5*	2.1	-20.4	2.5	-25.1
COCCCn1c(N)c(-c2nc3ccccc3n2C)c2nc3ccccc3nc21	22.5	21.7	-4.8	-11.6	49.2*	-4.5
CC(C)c1cc(C(=O)OCC(=O)NC(=O)NCc2ccco2)c(O)c(C(C)C)c1	2.5	5.7	16.9*	-2.6	-19.5	-14.4
CCN(CC)c1ccc(Nc2nc(N3CCOCC3)c3ccccc3n2)cc1	12.3	42.2*	-5.9	5.3	25.7	3.7
COC(=O)[C@]12CCCCC=C1N(Cc1ccc3c(c1)OCO3)C(=O)[C@H](CC(=O)NCc1ccc(C)o1)C2	2.9	/	/	/	6.6	/
COc1ccccc1N=Nc1nc(-c2ccccc2)c(-c2ccccc2)[nH]1	-2.2	65.9*	0.1	26.2	23.8	0.2
N/C(=N\OC(=O)c1cccc2ccccc12)c1cccnc1	0.9	53.2*	9.8	-24.8	-0.6	-26.1
c1ccc(-c2nc3nonc3nc2-c2ccccc2)cc1	-1.4	39.8*	-21.2	-4.6	-1.6	-29.2
COc1ccc(CCNC(=O)c2ccc3ccccc3n2)cc1	6.8	17.9	-11.4	-4.2	-15.2	-25.9
C=CCN(Cc1cccc(OC)c1OC)C(=O)Oc1ccccc1	5.0	1.4	/	-15.1	-9.7	-12.6
Nc1nc(N)c(Br)c(Nc2ccc(Cl)c(Cl)c2)n1	46.2*	/	/	/	-15.1	/
CN(CC(=O)Nc1cccc(S(=O)(=O)N(C)c2ccccc2)c1)Cc1cccs1	0.5	/	/	/	38.2	/
COc1ccccc1Nc1nc(N)nc(CN2CCOCC2)n1	2.6	8.0	-1.0	-6.6	0.1	-1.5
NC(=O)c1ncn([C@@H]2O[C@H](C(=O)N[C@H](Cc3ccccc3)C(=O)O)[C@@H](O)[C@H]2O)n1	-0.2	/	/	/	-10.8	/
COc1ccccc1CNC(=O)COc1cc2c(c3oc(=O)cc(C)c13)CCC(C)(C)O2	4.3	27.1	18.1	-8.1	53.2*	-22.4
CCC1(c2ccccc2)NC(=O)N(CC(=O)Nc2ccc(S(=O)(=O)NC3=NCCCCC3)cc2)C1=O (stereo not drawn)	2.8	10.0	/	-15.5	-5.5	-3.6
CN1/C(=C\C(=O)C(F)F)C(C)(C)c2ccccc21	-1.9	-1.1	-16.1	-2.1	-3.5	-11.3
Cc1[nH]c2ccccc2c1C(=O)CSc1nc2ccccc2c(=O)n1CCCN1CCOCC1	47.5*	22.3	7.6	8.2	71.3*	-4.5
